From ChEMBL document CHEMBL4017460, “A Tobramycin Vector Enhances Synergy and Efficacy of Efflux Pump Inhibitors against Multidrug-Resistant Gram-Negative Bacteria” (J Med Chem, 2017)
Values after ≈ are worked out from the molar mass of the structure shown. Active and inactive are the calls of the source. The calls are words filed in the database; no cut-off is given here.

Assays:
[1] = test system: Pseudomonas aeruginosa PAO1; experiment: Inhibition of RND efflux pump in Pseudomonas aeruginosa PAO1 assessed as potentiation of minocycline-induced antibacterial activity by measuring minocycline MIC at 8 ug/ml after 18 to 24 hrs by microbroth dilution assay (reference value: 8 ug/ml)
Summary of the method: (§1)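 Absolute minocycline MIC taken from checkerboard broth dilution with a fixed 8 μg/mL adjuvant. Inoculum was a 0.5 McFarland saline suspension diluted 1:50 in MHB, incubated 37 °C for 18 h. MIC is the lowest concentration with no growth.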

[2] = test system: Pseudomonas aeruginosa; experiment: Antibacterial activity against Pseudomonas aeruginosa PAO1 after 18 to 24 hrs by microbroth dilution assay; assay type: functional
Summary of the method: (§2)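 Checkerboard in MHB: antibiotic 2-fold diluted along one axis, test agent 2-fold diluted along the other. Overnight culture standardized to 0.5 McFarland in saline, diluted 1:50 in MHB, added to wells, incubated 37 °C for 18 h. MIC is the lowest concentration with no growth. FIC = MIC in combination / MIC alone; FIC index = sum of both FICs.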

[3] = test system: Pseudomonas aeruginosa PAO1; experiment: Inhibition of RND efflux pump in Pseudomonas aeruginosa PAO1 assessed as potentiation of minocycline-induced antibacterial activity at 8 ug/ml after 18 to 24 hrs by checker board assay; summary of the method: as §2
[4] = test system: Pseudomonas aeruginosa PAO1; experiment: Inhibition of RND efflux pump in Pseudomonas aeruginosa PAO1 assessed as potentiation of minocycline-induced antibacterial activity by measuring fold reduction in minocycline MIC at 8 ug/ml after 18 to 24 hrs by microbroth dilution assay relative to minocycline alone; summary of the method: as §1
[5] = Toxicity in Galleria mellonella assessed as death at 100 mg/kg after 24 hrs relative to control; assay type: organism-based; conditions: in vivo, read-out: Activity
[6] = test system: Klebsiella pneumoniae; experiment: Inhibition of RND efflux pump in Klebsiella pneumoniae isolate 116381 assessed as potentiation of minocycline-induced antibacterial activity by measuring minocycline MIC at 8 ug/ml after 18 to 24 hrs by microbroth dilution assay (reference value: 128 ug/ml); summary of the method: as §1
[7] = test system: Enterobacter cloacae; experiment: Inhibition of RND efflux pump in Enterobacter cloacae isolate 117029 assessed as potentiation of minocycline-induced antibacterial activity by measuring minocycline MIC at 8 ug/ml after 18 to 24 hrs by microbroth dilution assay (reference value: 128 to 256 ug/ml); summary of the method: as §1
[8] = test system: Klebsiella pneumoniae; experiment: Inhibition of RND efflux pump in Klebsiella pneumoniae isolate 116381 assessed as potentiation of minocycline-induced antibacterial activity at 8 ug/ml after 18 to 24 hrs by microbroth dilution assay; summary of the method: as §2
[9] = test system: Enterobacter cloacae; experiment: Inhibition of RND efflux pump in Enterobacter cloacae isolate 117029 assessed as potentiation of minocycline-induced antibacterial activity at 8 ug/ml after 18 to 24 hrs by microbroth dilution assay; summary of the method: as §2
[10] = test system: Klebsiella pneumoniae; experiment: Antibacterial activity against Klebsiella pneumoniae isolate 116381 after 18 to 24 hrs by microbroth dilution assay; assay type: functional; summary of the method: as §2
[11] = test system: Enterobacter cloacae; experiment: Antibacterial activity against Enterobacter cloacae isolate 117029 after 18 to 24 hrs by microbroth dilution assay; assay type: functional; summary of the method: as §2
[12] = test system: Pseudomonas aeruginosa PAO1; experiment: Inhibition of RND efflux pump in Pseudomonas aeruginosa PAO1 assessed as increase in tetracycline uptake at 13.6 ug/ml measured at 1 min interval for 30 mins by fluorescence assay
Summary of the method: (§3)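 Tetracycline uptake assay in P. aeruginosa PAO1: enhancement of tetracycline fluorescence as it enters cells, monitored with compound present at several concentrations.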

[13] = test system: Pseudomonas aeruginosa PAO1; experiment: Inhibition of RND efflux pump in Pseudomonas aeruginosa PAO1 assessed as potentiation of minocycline-induced antibacterial activity by measuring ratio of minocycline MIC after 25 serial passages to minocycline MIC at sub-MIC after 18 to 24 hrs by microbroth dilution assay
[14] = test system: Pseudomonas aeruginosa; experiment: Antibacterial activity against XDR Pseudomonas aeruginosa isolate P262-101856 infected in Galleria mellonella assessed as protection against bacterial infection by measuring larval death at 75 mg/kg up to 24 hrs relative to control; assay type: functional
Summary of the method: (§4)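 G. mellonella larvae infected with 1.0 × 10^5/mL CFU of XDR P. aeruginosa 101856. A single-dose injection of agent, alone or with minocycline, given 2 h post-infection. Survival scored up to 24 h. 15 larvae per experiment from different batches, two experiments per dosage (n = 30). Significance 0 vs 24 h at P ≤ 0.05.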

[15] = test system: Pseudomonas aeruginosa; experiment: Inhibition of RND efflux pump in XDR Pseudomonas aeruginosa isolate P262-101856 infected in Galleria mellonella assessed as potentiation of minocycline-induced antibacterial activity by measuring larval survival rate at 75 mg/kg co-treated with 75 mg/kg minocycline measured after 24 hrs relative to control; assay type: organism-based; summary of the method: as §4
[16] = test system: Pseudomonas aeruginosa; experiment: Inhibition of RND efflux pump in XDR Pseudomonas aeruginosa isolate P262-101856 infected in Galleria mellonella assessed as potentiation of minocycline-induced antibacterial activity by measuring larval death rate at 75 mg/kg co-treated with 75 mg/kg minocycline measured after 24 hrs relative to control; assay type: organism-based; set-up: scale not given: the % may be the effect or the level left; summary of the method: as §4
[17] = test system: Pseudomonas aeruginosa PAO1; experiment: Inhibition of RND efflux pump in Pseudomonas aeruginosa PAO1 assessed as increase in tetracycline uptake up to 5.7 ug/ml measured at 1 min interval for 30 mins by fluorescence assay
[18] = test system: Pseudomonas aeruginosa; experiment: Induction of cytoplasmic membrane depolarization in Pseudomonas aeruginosa PAO1 at 16 ug/ml by DiSC3(5) dye based fluorescence assay; assay type: functional
Summary of the method: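 Cytoplasmic membrane depolarization in P. aeruginosa PAO1, monitored by DiSC3(5) fluorescence across a range of compound concentrations. Colistin served as positive control.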

[19] = test system: Pseudomonas aeruginosa; experiment: Induction of outer membrane permeabilization in Pseudomonas aeruginosa PAO1 assessed as increase in tetracycline uptake at 29 ug/ml measured at 1 min interval for 30 mins by fluorescence assay; assay type: functional; summary of the method: as §3
[20] = test system: Pseudomonas aeruginosa; experiment: Antibacterial activity against Pseudomonas aeruginosa PAO1 assessed as ratio of MIC after 25 serial passages at sub-MIC to MIC after 1 passage by microbroth dilution assay; assay type: functional
[21] = test system: Pseudomonas aeruginosa; experiment: Induction of membrane destabilization in Pseudomonas aeruginosa PAO1 assessed as increase in tetracycline uptake at 5 ug/ml measured at 1 min interval for 30 mins by fluorescence assay; assay type: functional
[22] = test system: Pseudomonas aeruginosa PAO1; experiment: Inhibition of RND efflux pump in Pseudomonas aeruginosa PAO1 assessed as increase in tetracycline uptake up to 8.2 ug/ml measured at 1 min interval for 30 mins by fluorescence assay; summary of the method: as §3

NC[C@@H]1CN[C@@H](C(=O)N[C@H](CCc2ccccc2)C(=O)Nc2ccc3ccccc3c2)C1
MIC [1]: 1 µg/mL
MIC [2]: 256 µg/mL (≈ 595 µM)
fractional inhibitory concentration index (FICI) [3]: 0.13
fold change (FC) [4]: 8
mortality at 24 h [5]: 80%
MIC [6]: 4 µg/mL
MIC [7]: 8 µg/mL
fractional inhibitory concentration index (FICI) [8]: 0.06
fractional inhibitory concentration index (FICI) [9]: 0.13
MIC [10]: 256 µg/mL (≈ 595 µM)
MIC [11]: 64 µg/mL (≈ 149 µM)
inhibition [12]: Active
Ratio [13]: 4

NC[C@H]1O[C@H](O[C@H]2[C@H](OCCCCCCCCCCN3CCN(Cc4cccc5ccccc45)CC3)[C@@H](O[C@H]3O[C@H](CO)[C@@H](O)[C@H](N)[C@H]3O)[C@H](N)C[C@@H]2N)[C@H](N)C[C@@H]1O.O=C(O)C(F)(F)F.O=C(O)C(F)(F)F.O=C(O)C(F)(F)F.O=C(O)C(F)(F)F.O=C(O)C(F)(F)F.O=C(O)C(F)(F)F.O=C(O)C(F)(F)F
MIC [1]: 1 µg/mL
MIC [2]: > 512 µg/mL
fractional inhibitory concentration index (FICI) [3]: 0.125 to 0.14

c1ccc2c(CN3CCNCC3)cccc2c1
MIC [1]: 8 µg/mL
MIC [2]: 512 µg/mL (≈ 2260 µM)
fractional inhibitory concentration index (FICI) [3]: 1.02
Activity [14]: 100%
Survival [15]: 0%
Activity [16]: 100%
MIC [6]: 128 µg/mL
MIC [7]: 128 µg/mL
fractional inhibitory concentration index (FICI) [8]: 0.25 to 0.38
fractional inhibitory concentration index (FICI) [9]: > 0.5
MIC [10]: > 512 µg/mL
MIC [11]: > 512 µg/mL
inhibition [17]: inactive

Cl.Cl.Cl.Cl.Cl.Cl.Cl.NC[C@H]1O[C@H](O[C@H]2[C@H](OCCCCN3CCN(Cc4cccc5ccccc45)CC3)[C@@H](O[C@H]3O[C@H](CO)[C@@H](O)[C@H](N)[C@H]3O)[C@H](N)C[C@@H]2N)[C@H](N)C[C@@H]1O
MIC [1]: 4 µg/mL
MIC [2]: 512 µg/mL
fractional inhibitory concentration index (FICI) [3]: 0.25 to 0.5

COLISTIN
fractional inhibitory concentration index (FICI) [3]: 0.5
Activity [18]: Active
Activity [19]: Active
Ratio [20]: > 1024

NC[C@H]1O[C@H](O[C@H]2[C@H](O)[C@@H](O[C@H]3O[C@H](CO)[C@@H](O)[C@H](N)[C@H]3O)[C@H](N)C[C@@H]2N)[C@H](N)C[C@@H]1O [TOBRAMYCIN]
MIC [2]: 0.25 µg/mL (≈ 0.535 µM)
fractional inhibitory concentration index (FICI) [3]: 1.06
Ratio [20]: 256

N#CC(C#N)=NNc1cccc(Cl)c1
Activity [21]: Active

CN(C)c1ccc(O)c2c1C[C@H]1C[C@H]3[C@H](N(C)C)C(O)=C(C(N)=O)C(=O)[C@@]3(O)C(O)=C1C2=O [MINOCYCLINE]
Activity [14]: 100%
Ratio [20]: 16

Cetrimonium bromide
fractional inhibitory concentration index (FICI) [3]: 0.75

Cl.Cl.Cl.Cl.Cl.Cl.Cl.NC[C@H]1O[C@H](O[C@H]2[C@H](OCCCCCCN3CCN(Cc4cccc5ccccc45)CC3)[C@@H](O[C@H]3O[C@H](CO)[C@@H](O)[C@H](N)[C@H]3O)[C@H](N)C[C@@H]2N)[C@H](N)C[C@@H]1O
MIC [1]: 4 µg/mL
MIC [2]: > 512 µg/mL
fractional inhibitory concentration index (FICI) [3]: 0.25 to 0.5

Fc1ccc([C@@H]2CCNC[C@H]2COc2ccc3c(c2)OCO3)cc1 [PAROXETINE]
MIC [1]: 8 µg/mL
MIC [2]: 512 µg/mL (≈ 1550 µM)
fractional inhibitory concentration index (FICI) [3]: 1.02
Activity [16]: 100%
MIC [6]: 128 µg/mL
MIC [7]: 64 µg/mL
fractional inhibitory concentration index (FICI) [8]: 0.63
fractional inhibitory concentration index (FICI) [9]: 0.5
MIC [10]: 128 µg/mL (≈ 389 µM)
MIC [11]: 64 µg/mL (≈ 194 µM)
inhibition [22]: inactive

Cl.Cl.Cl.Cl.Cl.Cl.Cl.NC[C@H]1O[C@H](O[C@H]2[C@H](OCCCCCCCCN3CCN(Cc4cccc5ccccc45)CC3)[C@@H](O[C@H]3O[C@H](CO)[C@@H](O)[C@H](N)[C@H]3O)[C@H](N)C[C@@H]2N)[C@H](N)C[C@@H]1O
MIC [1]: 2 µg/mL
MIC [2]: > 512 µg/mL
fractional inhibitory concentration index (FICI) [3]: 0.125 to 0.25

Cl.Cl.Cl.Cl.Cl.Cl.Cl.NC[C@H]1O[C@H](O[C@H]2[C@H](OCCN3CCN(Cc4cccc5ccccc45)CC3)[C@@H](O[C@H]3O[C@H](CO)[C@@H](O)[C@H](N)[C@H]3O)[C@H](N)C[C@@H]2N)[C@H](N)C[C@@H]1O
MIC [1]: 4 µg/mL
MIC [2]: 128 µg/mL
fractional inhibitory concentration index (FICI) [3]: 0.53
